Among the data in ChEMBL document CHEMBL2417529, “An expedient, ionic liquid mediated multi-component synthesis of novel piperidone grafted cholinesterase enzymes inhibitors and their molecular modeling study” (Eur J Med Chem, 2013) are Ratio IC50 and IC50 values, retold here.

Assay [1] is described as follows: Selectivity ratio of IC50 for horse serum BChE to IC50 for electric eel AChE. Summed up: (§1)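 Ratio of IC50s from Ellman microplate assays in 0.1 M sodium phosphate pH 8 with 1% final DMSO. AChE (Electrophorus electricus) used acetylthiocholine iodide; BChE (equine serum) used S-butyrylthiocholine chloride, each 14 mM stock. Enzyme and sample preincubated 15 min at 25 °C, then DTNB and substrate added. A412 read at 30 min in triplicate; IC50 from five concentrations.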

In the next assay the target is Cholinesterase (Equus caballus, UniProt P81908). Briefly: Inhibition of horse serum BChE using S-butyrylthiocholine chloride as substrate preincubated for 15 mins followed by substrate addition measured after 30 mins by Ellman's microplate assay. The gist of the method:
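Equine serum BChE preincubated with test samples in 0.1 M sodium phosphate buffer pH 8 for 15 min at 25 °C. DTNB added, then S-butyrylthiocholine chloride (14 mM stock). Colored product read at 412 nm 30 min after reaction start. Final DMSO 1%; triplicates; blank-corrected absorbance; % inhibition versus control; IC50 from five concentrations.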

The target of the next assay is Acetylcholinesterase (Electrophorus electricus, UniProt O42275). Briefly: Inhibition of electric eel AChE using acetylthiocholine iodide as substrate preincubated for 15 mins followed by substrate addition measured after 30 mins by Ellman's microplate assay.
A short description of assay [2]: Selectivity ratio of IC50 for electric eel AChE to IC50 for horse serum BChE. Summed up: as §1

SMILES strings stand for the structures.

Sequence of Cholinesterase (P81908 whole entry): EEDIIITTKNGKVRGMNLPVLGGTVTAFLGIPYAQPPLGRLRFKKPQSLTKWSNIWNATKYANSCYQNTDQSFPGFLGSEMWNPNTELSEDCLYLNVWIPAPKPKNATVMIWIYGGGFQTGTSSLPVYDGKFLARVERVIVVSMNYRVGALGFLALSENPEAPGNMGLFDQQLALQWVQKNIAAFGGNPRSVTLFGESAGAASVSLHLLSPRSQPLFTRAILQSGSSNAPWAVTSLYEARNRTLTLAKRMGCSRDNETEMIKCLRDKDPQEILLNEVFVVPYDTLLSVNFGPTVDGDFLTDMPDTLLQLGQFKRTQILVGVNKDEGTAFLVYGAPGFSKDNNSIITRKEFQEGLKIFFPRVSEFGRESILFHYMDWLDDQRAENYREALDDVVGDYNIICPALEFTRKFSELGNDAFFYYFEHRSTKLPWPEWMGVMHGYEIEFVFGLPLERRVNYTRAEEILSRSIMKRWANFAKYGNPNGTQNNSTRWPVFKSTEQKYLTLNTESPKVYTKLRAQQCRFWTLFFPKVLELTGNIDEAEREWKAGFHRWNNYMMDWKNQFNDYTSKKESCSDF
Sequence of Acetylcholinesterase (O42275 whole entry): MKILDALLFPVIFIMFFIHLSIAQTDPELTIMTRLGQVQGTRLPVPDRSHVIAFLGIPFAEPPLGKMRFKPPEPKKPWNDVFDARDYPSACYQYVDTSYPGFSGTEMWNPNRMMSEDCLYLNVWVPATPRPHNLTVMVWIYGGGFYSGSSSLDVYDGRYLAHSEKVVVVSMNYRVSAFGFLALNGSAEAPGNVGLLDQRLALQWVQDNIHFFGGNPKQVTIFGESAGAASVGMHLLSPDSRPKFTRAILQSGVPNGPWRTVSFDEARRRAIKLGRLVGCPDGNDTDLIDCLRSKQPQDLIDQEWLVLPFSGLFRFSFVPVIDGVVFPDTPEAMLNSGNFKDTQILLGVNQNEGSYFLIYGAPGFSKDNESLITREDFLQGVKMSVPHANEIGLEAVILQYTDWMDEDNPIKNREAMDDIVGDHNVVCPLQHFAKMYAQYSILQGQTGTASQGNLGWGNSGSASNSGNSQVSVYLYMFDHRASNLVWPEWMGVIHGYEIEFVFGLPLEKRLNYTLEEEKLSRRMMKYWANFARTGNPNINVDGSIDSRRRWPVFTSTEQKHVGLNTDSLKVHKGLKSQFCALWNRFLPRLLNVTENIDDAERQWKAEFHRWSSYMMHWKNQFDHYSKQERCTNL

The IC50 is the concentration that inhibits the measured activity by half. A higher IC50 goes with weaker potency in that assay. As to `CCN1CC2=C(NC(=S)NC2c2ccccc2Cl)/C(=C/c2ccccc2Cl)C1` (stereo unspecified), the Ratio IC50 is 0.43 in assay [1] and 2.3 in assay [2]. For the same compound, the IC50 on Cholinesterase was 3.57 µM; at Acetylcholinesterase it was 8.22 µM.

In the case of `CCN1CC2=C(NC(=S)NC2c2ccc(F)cc2)/C(=C/c2ccc(F)cc2)C1` (stereo unspecified), the Ratio IC50 was 2.76 in assay [1] and 0.36 in assay [2]. For the same compound, the IC50 was 5.98 µM against Cholinesterase and 2.07 µM on Acetylcholinesterase.

As for `S=C1NC2=C(CN(CCN3CCOCC3)C/C2=C\c2ccccc2)C(c2ccccc2)N1` (stereo unspecified), the Ratio IC50 in assay [1] came out at 0.72; in assay [2] it was 1.39. For the same compound, the IC50 at Cholinesterase was 3.23 µM; at Acetylcholinesterase, 4.49 µM.

With `CCN1CC2=C(NC(=S)NC2c2ccccc2)/C(=C/c2ccccc2)C1` (stereo unspecified), the Ratio IC50 in assay [1] was determined as 4.56; in assay [2], 0.22. Further, the IC50 against Cholinesterase amounted to 4.2 µM; on Acetylcholinesterase, 0.92 µM.

Consider `Fc1ccccc1/C=C1\CN(CCN2CCOCC2)CC2=C1NC(=S)NC2c1ccccc1F` (stereo unspecified), for which the Ratio IC50 turned out to be 0.32 in assay [1] and 3.14 in assay [2]. Moreover, the IC50 at Cholinesterase was determined as 2.97 µM; against Acetylcholinesterase, 9.32 µM.

With `Fc1ccc(/C=C2\CN(CCN3CCOCC3)CC3=C2NC(=S)NC3c2ccc(F)cc2)cc1` (stereo unspecified), the Ratio IC50 in assay [1] was 0.51; in assay [2] it was 1.97. For the same compound, the IC50 on Cholinesterase came out at 3.41 µM; at Acetylcholinesterase, 6.72 µM.

Regarding `CCN1CC2=C(NC(=S)NC2c2ccc(C)cc2)/C(=C/c2ccc(C)cc2)C1` (stereo unspecified), the Ratio IC50 in assay [1] was 0.94; in assay [2], 1.06. Also, the IC50 on Cholinesterase worked out at 4.73 µM; at Acetylcholinesterase, 5.02 µM.

As to `CCN1CC2=C(NC(=S)NC2c2ccccc2C)/C(=C/c2ccccc2C)C1` (stereo unspecified), the Ratio IC50 in assay [1] amounted to 0.64; in assay [2], 1.57. The IC50 against Cholinesterase amounted to 3.93 µM; on Acetylcholinesterase, 6.17 µM.

Take `S=C1NC2=C(CN(CCN3CCOCC3)C/C2=C\c2ccccc2Cl)C(c2ccccc2Cl)N1` (stereo unspecified): the Ratio IC50 was 0.36 in assay [1] and 2.77 in assay [2]. Also, the IC50 against Cholinesterase stood at 2.44 µM; against Acetylcholinesterase, 6.75 µM.

For `CCN1CC2=C(NC(=S)NC2c2ccccc2OC)/C(=C/c2ccccc2OC)C1` (stereo unspecified), the Ratio IC50 was determined as 1.65 in assay [1] and 0.61 in assay [2]. In addition, the figures for the IC50 on Cholinesterase and against Acetylcholinesterase were 8.13 µM and 4.92 µM, respectively.

Consider `Cc1ccccc1/C=C1\CN(CCN2CCOCC2)CC2=C1NC(=S)NC2c1ccccc1C` (stereo unspecified), for which the figures for the Ratio IC50 in assay [1] and in assay [2] were 0.23 and 4.31, respectively. Also, the IC50 was determined as 1.89 µM on Cholinesterase and 8.15 µM on Acetylcholinesterase.

For the compound `Cc1ccc(/C=C2\CN(CCN3CCOCC3)CC3=C2NC(=S)NC3c2ccc(C)cc2)cc1` (stereo unspecified), the Ratio IC50 in assay [1] stood at 0.5; in assay [2] it was 2. In addition, the IC50 amounted to 3.58 µM on Cholinesterase and 7.16 µM against Acetylcholinesterase.

Consider `CCN1CC2=C(NC(=S)NC2c2ccccc2F)/C(=C/c2ccccc2F)C1` (stereo unspecified), for which the results for the Ratio IC50 in assay [1] and in assay [2] were 0.81 and 1.24, respectively. Also, the values for the IC50 against Cholinesterase and against Acetylcholinesterase were 4.48 µM and 5.54 µM, respectively.

For the compound `S=C1NC2=C(CN(CCN3CCOCC3)C/C2=C\c2ccc(Cl)cc2Cl)C(c2ccc(Cl)cc2Cl)N1` (stereo unspecified), the Ratio IC50 in assay [1] worked out at 0.68; in assay [2], 1.47. Further, the IC50 against Cholinesterase worked out at 5.87 µM; against Acetylcholinesterase it was 8.67 µM.

`CCN1CC2=C(NC(=S)NC2c2cccc([N+](=O)[O-])c2)/C(=C/c2cccc([N+](=O)[O-])c2)C1` (stereo unspecified): the Ratio IC50 in assay [1] was determined as 0.65; in assay [2], 1.54. Also, the figures for the concentration for half-maximal inhibition (IC50) at Cholinesterase and on Acetylcholinesterase were 5.11 µM and 7.88 µM, respectively.

On to `S=C1NC2=C(CN(CCN3CCOCC3)C/C2=C\c2ccc(Cl)cc2)C(c2ccc(Cl)cc2)N1` (stereo unspecified), for which the Ratio IC50 in assay [1] turned out to be 0.78; in assay [2], 1.28. For the same compound, the IC50 worked out at 4.28 µM on Cholinesterase and 5.49 µM against Acetylcholinesterase.

In the case of `CCN1CC2=C(NC(=S)NC2c2ccc(Cl)cc2)/C(=C/c2ccc(Cl)cc2)C1` (stereo unspecified), the Ratio IC50 in assay [1] turned out to be 4.56; in assay [2] it was 0.22. Moreover, the results for the IC50 against Cholinesterase and against Acetylcholinesterase were 5.88 µM and 1.29 µM, respectively.

In the case of `CCN1CC2=C(NC(=S)NC2c2ccc(Cl)cc2Cl)/C(=C/c2ccc(Cl)cc2Cl)C1` (stereo unspecified), the results for the Ratio IC50 in assay [1] and in assay [2] were 0.41 and 2.42, respectively. Also, the IC50 against Cholinesterase is 3.61 µM; against Acetylcholinesterase it was 8.75 µM.

On to `COc1ccccc1/C=C1\CN(CCN2CCOCC2)CC2=C1NC(=S)NC2c1ccccc1OC` (stereo unspecified), for which the figures for the Ratio IC50 in assay [1] and in assay [2] were 0.71 and 1.42, respectively. For the same compound, the IC50 was found to be 5.93 µM at Cholinesterase and 8.39 µM at Acetylcholinesterase.
